According to ChEMBL document CHEMBL4392827, “Tryptamine derivatives disarm colistin resistance in polymyxin-resistant gram-negative bacteria” (Bioorg Med Chem, 2019):

Legend:
[1] = tested on: Klebsiella pneumoniae; test: Potentiation of colistin-induced antimicrobial activity against colistin-resistant Klebsiella pneumoniae isolate C3 assessed as fold reduction in colistin MIC at 50 uM after 18 hrs by broth microdilution assay; format: functional
How it was run: (§1)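 CLSI-adapted broth microdilution. Bacteria were grown 4–6 h in cation-adjusted Mueller-Hinton broth and subcultured to 5 ×10^5 CFU/mL. The subculture was dosed with adjuvant from DMSO stock at a constant final concentration, then colistin was added and serially diluted across wells. Plates were incubated stationary at 37°C for 18 h and the MIC recorded. Fold reduction is relative to the colistin MIC without adjuvant.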

[2] = tested on: Acinetobacter baumannii; test: Potentiation of colistin-induced antimicrobial activity against colistin-resistant Acinetobacter baumannii isolate 3942 assessed as fold reduction in colistin MIC at 20 uM after 18 hrs by broth microdilution assay; format: functional; how it was run: as §1
[3] = tested on: Klebsiella pneumoniae; test: Potentiation of colistin-induced antimicrobial activity against colistin-resistant Klebsiella pneumoniae isolate C3 assessed as fold reduction in colistin MIC at 10 uM after 18 hrs by broth microdilution assay; format: functional; how it was run: as §1
[4] = tested on: Klebsiella pneumoniae; test: Potentiation of colistin-induced antimicrobial activity against colistin-resistant Klebsiella pneumoniae isolate C3 assessed as fold reduction in colistin MIC at 40 uM after 18 hrs by broth microdilution assay; format: functional; how it was run: as §1
[5] = tested on: Klebsiella pneumoniae; test: Potentiation of colistin-induced antimicrobial activity against colistin-resistant Klebsiella pneumoniae isolate C3 assessed as fold reduction in colistin MIC at 30 uM after 18 hrs by broth microdilution assay; format: functional; how it was run: as §1
[6] = tested on: Klebsiella pneumoniae; test: Potentiation of colistin-induced antimicrobial activity against colistin-resistant Klebsiella pneumoniae isolate C3 assessed as fold reduction in colistin MIC at 60 uM after 18 hrs by broth microdilution assay; format: functional
How it was run: (§2)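 Checkerboard-style resensitization following adapted CLSI broth microdilution. Bacteria were grown 4–6 h in CAMHB and subcultured to 5×10^5 CFU/mL. Adjuvant was added from DMSO stock and held constant while colistin was serially diluted in the dosed subculture. Plates were incubated stationary at 37°C for 18 h, then MICs were read. Fold reduction was taken relative to the colistin MIC without adjuvant.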

[7] = tested on: Klebsiella pneumoniae; test: Potentiation of colistin-induced antimicrobial activity against colistin-resistant Klebsiella pneumoniae isolate C3 assessed as fold reduction in colistin MIC at 30 uM incubated for 2 to 24 hrs under shaking condition in presence of 0.001% triton X-100 by broth microdilution assay; format: functional
[8] = tested on: Klebsiella pneumoniae; test: Potentiation of colistin-induced antimicrobial activity against colistin-resistant Klebsiella pneumoniae isolate C3 assessed as fold reduction in colistin MIC at 60 uM incubated for 2 to 24 hrs under shaking condition in presence of 0.001% triton X-100 by broth microdilution assay; format: functional
[9] = tested on: Klebsiella pneumoniae; test: Potentiation of colistin-induced antimicrobial activity against colistin-resistant Klebsiella pneumoniae isolate C3 assessed as fold reduction in colistin MIC at 5 uM after 18 hrs by broth microdilution assay; format: functional; how it was run: as §1
[10] = tested on: Acinetobacter baumannii; test: Potentiation of colistin-induced antimicrobial activity against colistin-resistant Acinetobacter baumannii isolate 3942 assessed as fold reduction in colistin MIC at 40 uM after 18 hrs by broth microdilution assay; format: functional; how it was run: as §1
[11] = tested on: Acinetobacter baumannii; test: Potentiation of colistin-induced antimicrobial activity against colistin-resistant Acinetobacter baumannii isolate 3942 assessed as fold reduction in colistin MIC at 5 uM after 18 hrs by broth microdilution assay; format: functional; how it was run: as §1
[12] = tested on: Acinetobacter baumannii; test: Potentiation of colistin-induced antimicrobial activity against colistin-sensitive Acinetobacter baumannii 5075 assessed as fold reduction in colistin MIC at 60 uM after 18 hrs by broth microdilution assay; format: functional
How it was run: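 Bacteria grown 4–6 h in cation-adjusted Mueller-Hinton broth and diluted to 5 ×10^5 CFU/mL. Adjuvant from DMSO stock held at fixed 60 μM while colistin is twofold serially diluted in the same adjuvant-dosed broth. Plates sealed and kept stationary at 37°C for 18 h. Colistin MIC read and fold reduction taken relative to colistin alone.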

[13] = tested on: Acinetobacter baumannii; test: Potentiation of colistin-induced antimicrobial activity against colistin-resistant Acinetobacter baumannii isolate 3942 assessed as fold reduction in colistin MIC at 60 uM after 18 hrs by broth microdilution assay; format: functional; how it was run: as §2
[14] = tested on: Acinetobacter baumannii; test: Potentiation of colistin-induced antimicrobial activity against colistin-resistant Acinetobacter baumannii ATCC 17978 expressing mcr1 gene assessed as fold reduction in colistin MIC at 60 uM after 18 hrs by broth microdilution assay; format: functional; how it was run: as §2
[15] = tested on: Acinetobacter baumannii; test: Potentiation of colistin-induced antimicrobial activity against colistin-resistant Acinetobacter baumannii isolate 4112 assessed as fold reduction in colistin MIC at 60 uM after 18 hrs by broth microdilution assay; format: functional; how it was run: as §2
[16] = tested on: Klebsiella pneumoniae; test: Potentiation of colistin-induced antimicrobial activity against colistin-resistant Klebsiella pneumoniae isolate C3 after 18 hrs by broth microdilution assay; format: functional, organism-based
How it was run: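 Colistin MIC was determined by adapted CLSI broth microdilution in CAMHB (5×10^5 CFU/mL inoculum), with adjuvant held at fixed levels of 5, 10, 15, 20, 30, 40, 50 or 60 μM. Adjuvant was dosed from DMSO stock while colistin was serially diluted. Plates were incubated stationary at 37°C for 18 h. Fold reduction was taken versus colistin alone.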

[17] = tested on: Escherichia coli; test: Potentiation of colistin-induced antimicrobial activity against colistin-resistant Escherichia coli ATCC 25922 expressing mcr1 gene assessed as fold reduction in colistin MIC at 60 uM after 18 hrs by broth microdilution assay; format: functional; how it was run: as §2

Structure (SMILES): O=C(NCc1c[nH]c2ccccc12)c1cc(Br)c(Br)[nH]1
- fold change (FC) [1]: 512
- fold change (FC) [2]: 16
- fold change (FC) [3]: 32
- fold change (FC) [4]: 256
- fold change (FC) [5]: 128
- fold change (FC) [6]: 2048
- fold change (FC) [7]: 512
- fold change (FC) [8]: 2048
- fold change (FC) [9]: 4
- fold change (FC) [10]: 256
- fold change (FC) [11]: 0
- fold change (FC) [12]: 4
- fold change (FC) [13]: 2048
- fold change (FC) [14]: 32
- fold change (FC) [15]: 2048
- Activity [16]: Dose-dependent effect
- fold change (FC) [17]: 16
